Test results published in paper PMC6392825 (ChemistryOpen, 2019).
Converted amounts (≈) assume the structure as drawn.

What was measured:
[1] = tested on: HT‐29; assay: Cell growth inhibition, protein content; format: cell-based; conditions: Homo sapiens, HT-29, 72 h, read-out: IC50 SRB
Method in brief: (§1)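 Cell lines from ATCC, grown in DMEM+glutamax with 1% NEAA, 1% P/S and 10% FBS at 37 °C, 10% CO2. Seeded at 20000 cells/well for 24 h, then exposed to test compound (25 mM DMSO stock) for three days. Fixed with cold TCA for 1 h at 4 °C, stained 30 min with 0.4% SRB in 1% acetic acid, dissolved in 10 mM Tris, A490. Triplicate; IC50 given as mean ± SD combined with MTT data (n ≥ 3).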

[2] = tested on: HepG2; assay: Cytotoxicity, mitochondrial activity; format: cell-based; conditions: Homo sapiens, HepG2, 72 h, read-out: IC50 MTT
Method in brief: (§2)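 Seeded at 20000 cells/well in DMEM and grown 24 h at 37 °C, 10% CO2. Medium was then replaced with serum-free medium holding test compound (25 mM DMSO stock) at various concentrations for 72 h, in triplicate; doxorubicin was the positive control. MTT (5 mg/mL stock in PBS) added for 2 h, formazan dissolved in DMSO, A570. IC50 derived from % surviving cells, reported as mean ± SD combined with SRB data.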

[3] = tested on: EA.hy926; assay: Cytotoxicity, mitochondrial activity; format: cell-based; conditions: Homo sapiens, EA.hy 926, 72 h, read-out: IC50 MTT
Method in brief: as §2

[4] = tested on: CHO‐K1; assay: Intracellular ROS assay; format: cell-based, Chinese hamster; conditions: CHO‐K1, vs untreated control, 10 and 1 μM
Method in brief: (§3)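 Cells seeded at 20000/well and grown 24 h at 37 °C, 10% CO2, then treated with test compound at 10 and 1 μM in serum-free medium. NAC and doxorubicin served as controls. After a PBS wash, cells were loaded with 20 μM DCFH-DA for 30 min, washed, and held 1 h in phenol red-free DMEM. Fluorescence read at ex 485/em 535 nm and normalized to SRB in the same well. Reported as % of untreated control, n ≥ 3, two-tailed t-test with unequal variances.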

[5] = tested on: EA.hy926; assay: Intracellular ROS assay; format: cell-based; conditions: for change of intracellular ROS in words: EA.hy926, vs untreated control, 10 and 1 μM; for activity at 1 µM / activity at 10 µM: Homo sapiens, EA.hy 926, read-out: Intracellular ROS, percentage compared to the untreated control cells (ROS/SRB)
Method in brief: as §3

[6] = tested on: Caco‐2; assay: Cell growth inhibition, protein content; format: cell-based; conditions: Homo sapiens, Caco-2, 72 h, read-out: IC50 SRB
Method in brief: as §1

[7] = tested on: HepG2; assay: Cell growth inhibition, protein content; format: cell-based; conditions: Homo sapiens, HepG2, 72 h, read-out: IC50 SRB
Method in brief: as §1

[8] = tested on: EA.hy926; assay: Cell growth inhibition, protein content; format: cell-based; conditions: Homo sapiens, EA.hy 926, 72 h, read-out: IC50 SRB
Method in brief: as §1

[9] = tested on: Caco‐2; assay: Cytotoxicity, mitochondrial activity; format: cell-based; conditions: Homo sapiens, Caco-2, 72 h, read-out: IC50 MTT
Method in brief: as §2

[10] = tested on: HT‐29; assay: Intracellular ROS assay; format: cell-based; conditions: for change of intracellular ROS in words: HT‐29, vs untreated control, 10 and 1 μM; for activity at 1 µM / activity at 10 µM: Homo sapiens, HT-29, read-out: Intracellular ROS, percentage compared to the untreated control cells (ROS/SRB)
Method in brief: as §3

[11] = tested on: HepG2; assay: Intracellular ROS assay; format: cell-based; conditions: for change of intracellular ROS in words: HepG2, vs untreated control, 10 and 1 μM; for activity at 1 µM / activity at 10 µM: Homo sapiens, HepG2, read-out: Intracellular ROS, percentage compared to the untreated control cells (ROS/SRB)
Method in brief: as §3

[12] = tested on: HT‐29; assay: Cytotoxicity, mitochondrial activity; format: cell-based; conditions: Homo sapiens, HT-29, 72 h, read-out: IC50 MTT
Method in brief: as §2

[13] = tested on: Caco‐2; assay: Intracellular ROS assay; format: cell-based; conditions: for change of intracellular ROS in words: Caco‐2, vs untreated control, 10 and 1 μM; for activity at 1 µM / activity at 10 µM: Homo sapiens, Caco-2, read-out: Intracellular ROS, percentage compared to the untreated control cells (ROS/SRB)
Method in brief: as §3

[14] = Chemical antioxidant capacity, FRAP assay
[15] = Water solubility, shake flask method, 0.1 M phosphate buffer pH 6.8; format: physicochemical; conditions: 37 °C, pH 6.8, aqueous buffer, thermodynamic from solid

Structure (SMILES): COc1cccc2c1C(=O)c1c(O)c3c(c(O)c1C2=O)C[C@@](O)(C(=O)CO)C[C@@H]3O[C@H]1C[C@H](N)[C@H](O)[C@H](C)O1 [Dox, doxorubicin, reference compound]
- IC50 [1]: 2.7 ± 0.1 µM
- IC50 [2]: 1.8 ± 0.1 µM
- IC50 [3]: 4.1 ± 0.1 µM
- change of intracellular ROS in words [4]: significant increase in ROS generation
- change of intracellular ROS in words [5]: significant increase in ROS generation
- activity at 1 µM [5]: 108 ± 6.2%
- activity at 10 µM [5]: 125 ± 5.1%
- IC50 [6]: 9.2 ± 0.5 µM
- IC50 [7]: 1.3 ± 0.3 µM
- IC50 [8]: 3.4 ± 0.4 µM
- IC50 [9]: 13 ± 0.5 µM
- change of intracellular ROS in words [10]: significant increase in ROS generation
- activity at 1 µM [10]: 116 ± 1.7%
- activity at 10 µM [10]: 126 ± 1.8%
- change of intracellular ROS in words [11]: significant increase in ROS generation
- activity at 1 µM [11]: 100 ± 4.1%
- activity at 10 µM [11]: 119 ± 4.2%
- IC50 [12]: 4.8 ± 0.1 µM
- change of intracellular ROS in words [13]: significant increase in ROS generation
- activity at 1 µM [13]: 121 ± 9.4%
- activity at 10 µM [13]: 112 ± 3.9%

Structure (SMILES): C(=C\c1c[nH]c2ccccc12)/c1cc(/C=C/c2cccs2)[nH]n1 [4 d, 3‐{(E)‐2‐[5‐((E)‐2‐(thiophen‐2‐yl)vinyl)‐1H‐pyrazol‐3‐yl]vinyl}‐1H‐indole]
- IC50 [1]: 9.7 ± 0.5 µM
- IC50 [2]: 34.9 ± 0.8 µM
- FRAP (Trolox equivalent per μM) [14]: 0.33 Trolox equivalent per μM
- FRAP (curcumin equivalent per μM) [14]: 0.32 curcumin equivalent per μM
- IC50 [3]: 6 ± 0.9 µM
- change of intracellular ROS in words [4]: significantly increased ROS
- change of intracellular ROS in words [5]: significantly increased ROS production
- activity at 1 µM [5]: 483.9 ± 1.4%
- activity at 10 µM [5]: 402 ± 23.4%
- IC50 [6]: 21.1 ± 0.3 µM
- IC50 [7]: 49.5 ± 2.1 µM
- IC50 [8]: 9.5 ± 0.4 µM
- solubility at 90 min [15]: 13.7 ± 0.5 µM (≈ 4.35 µg/mL)
- solubility at 24 h [15]: 11.7 ± 2.3 µM (≈ 3.71 µg/mL)
- IC50 [9]: 19.6 ± 4 µM
- change of intracellular ROS in words [10]: higher ROS signal
- activity at 1 µM [10]: 463 ± 42.7%
- activity at 10 µM [10]: 384 ± 47.5%
- change of intracellular ROS in words [11]: significantly increased ROS production
- activity at 10 µM [11]: 985 ± 78.2%
- IC50 [12]: 4.2 ± 0.4 µM
- change of intracellular ROS in words [13]: significantly increased ROS production
- activity at 1 µM [13]: 458 ± 97.5%
- activity at 10 µM [13]: 382 ± 62.6%

Structure (SMILES): COc1cc(/C=C/c2cc(/C=C/c3ccncc3)[nH]n2)ccc1O [4 b, 2‐Methoxy‐4‐{(E)‐2‐[5‐((E)‐2‐(pyridin‐4‐yl)vinyl)‐1H‐pyrazol‐3‐yl]vinyl}phenol]
- IC50 [1]: 47.4 ± 0.2 µM
- IC50 [2]: 56.7 ± 0.5 µM
- FRAP (Trolox equivalent per μM) [14]: 0.43 Trolox equivalent per μM
- FRAP (curcumin equivalent per μM) [14]: 0.42 curcumin equivalent per μM
- IC50 [3]: 35.7 ± 0.1 µM
- change of intracellular ROS in words [4]: significantly increased ROS
- change of intracellular ROS in words [5]: decreased intracellular ROS
- activity at 1 µM [5]: 86.9 ± 1.6%
- activity at 10 µM [5]: 80.6 ± 6.8%
- IC50 [6]: 46.5 ± 0.5 µM
- IC50 [7]: 54.6 ± 0.3 µM
- IC50 [8]: 51.8 ± 0.3 µM
- solubility at 90 min [15]: 16.8 ± 1.6 µM (≈ 5.37 µg/mL)
- solubility at 24 h [15]: 12.8 ± 1.4 µM (≈ 4.09 µg/mL)
- IC50 [9]: 39.3 ± 1.2 µM
- activity at 1 µM [10]: 111 ± 16.2%
- activity at 10 µM [10]: 114 ± 12.3%
- change of intracellular ROS in words [11]: significantly increased ROS production
- activity at 1 µM [11]: 135 ± 14.1%
- activity at 10 µM [11]: 123 ± 11.4%
- IC50 [12]: 49 ± 0.7 µM
- activity at 1 µM [13]: 106 ± 4.6%
- activity at 10 µM [13]: 94.3 ± 6.7%

Structure (SMILES): COc1cc(/C=C/C(=O)/C=C(O)/C=C/c2cccnc2)ccc1O [3 a, (1E,4Z,6E)‐5‐Hydroxy‐1‐(4‐hydroxy‐3‐methoxyphenyl)‐7‐(pyridin‐3‐yl)hepta‐1,4,6‐triene‐3‐one]
- IC50 [1]: 20.9 ± 0.9 µM
- IC50 [2]: 14.1 ± 0.3 µM
- FRAP (Trolox equivalent per μM) [14]: 0.42 Trolox equivalent per μM
- FRAP (curcumin equivalent per μM) [14]: 0.40 curcumin equivalent per μM
- IC50 [3]: 8.5 ± 0.4 µM
- activity at 1 µM [5]: 123 ± 9.5%
- activity at 10 µM [5]: 95.5 ± 5.1%
- IC50 [6]: 25 ± 1.8 µM
- IC50 [7]: 16.8 ± 0.9 µM
- IC50 [8]: 3.8 µM
- solubility at 90 min [15]: 8.1 ± 1.6 µM (≈ 2.62 µg/mL)
- solubility at 24 h [15]: 14.5 ± 1.1 µM (≈ 4.69 µg/mL)
- IC50 [9]: 14.6 ± 2 µM
- change of intracellular ROS in words [10]: significantly decreased ROS signal
- activity at 1 µM [10]: 83.2 ± 3.2%
- activity at 10 µM [10]: 89.9 ± 4.3%
- change of intracellular ROS in words [11]: significantly decreased ROS signal
- activity at 1 µM [11]: 116 ± 12.8%
- activity at 10 µM [11]: 82.3 ± 1.9%
- IC50 [12]: 17.9 ± 0.1 µM
- change of intracellular ROS in words [13]: significantly increased ROS production
- activity at 1 µM [13]: 106 ± 8.4%
- activity at 10 µM [13]: 120 ± 8.7%

Structure (SMILES): O=C(/C=C(O)/C=C/c1ccncc1)/C=C/c1c[nH]c2ccccc12 [3 i, (1E,4Z,6E)‐5‐Hydroxy‐1‐(1H‐indol‐3‐yl)‐7‐(pyridin‐4‐yl)hepta‐1,4,6‐trien‐3‐one]
- IC50 [1]: 64.2 ± 2.76 µM
- IC50 [2]: 48.5 ± 1.7 µM
- FRAP (Trolox equivalent per μM) [14]: 0.19 Trolox equivalent per μM
- FRAP (curcumin equivalent per μM) [14]: 0.18 curcumin equivalent per μM
- IC50 [3]: 34.9 ± 1.3 µM
- activity at 1 µM [5]: 106 ± 10.5%
- activity at 10 µM [5]: 119 ± 2.9%
- IC50 [6]: 29.8 ± 2.3 µM
- IC50 [7]: > 75 µM
- IC50 [8]: > 75 µM
- solubility at 90 min [15]: 7.8 ± 0.1 µM (≈ 2.47 µg/mL)
- solubility at 24 h [15]: 7.7 ± 0.6 µM (≈ 2.44 µg/mL)
- IC50 [9]: 47.1 ± 1.6 µM
- activity at 1 µM [10]: 73.3 ± 7.8%
- activity at 10 µM [10]: 73.6 ± 5.3%
- activity at 1 µM [11]: 125 ± 12%
- activity at 10 µM [11]: 147 ± 12.8%
- IC50 [12]: 42 ± 1 µM
- activity at 1 µM [13]: 101 ± 5.1%
- activity at 10 µM [13]: 89.7 ± 8.9%
